# Neddyl block: blocks human cullin neddylation | P61081+Q13564 | TR-FRET cullin neddylation, biochemical | inhibition, % at 25 µM | 0.58% of 360,000 active | AID 651699; in the data active means inhibition above about 36%
# ASAP1 inh: blocks human ASAP1-stimulated Arf1 GTP hydrolysis | Q9ULH1 | GDP FP detection | inhibition, % at 16.5 µM | 0.19% of 360,000 active; in the data active means inhibition above about 25%;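 further: 0% = vehicle with enzyme and substrate and 100% = no enzyme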
# Target sequence (Q9ULH1 325-724 limits assumed): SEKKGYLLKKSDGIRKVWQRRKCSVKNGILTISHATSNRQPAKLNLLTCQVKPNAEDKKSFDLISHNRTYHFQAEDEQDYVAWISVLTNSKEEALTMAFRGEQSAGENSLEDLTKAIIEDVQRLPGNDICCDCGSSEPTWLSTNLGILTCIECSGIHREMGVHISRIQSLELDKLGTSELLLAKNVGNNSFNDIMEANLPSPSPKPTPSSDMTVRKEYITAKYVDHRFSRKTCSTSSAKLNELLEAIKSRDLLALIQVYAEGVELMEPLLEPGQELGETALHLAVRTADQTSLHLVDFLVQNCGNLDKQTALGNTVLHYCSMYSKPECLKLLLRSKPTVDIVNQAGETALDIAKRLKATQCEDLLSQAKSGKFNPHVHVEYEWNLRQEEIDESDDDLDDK
# H9c2 protect: protects H9c2 cardiomyocytes from peroxide injury. H2O2 injury protection, ATPLite, 2 h. protection from H2O2 cell death, % at 20 µM. 0.63% of 360,000 active;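 active means compounds giving at least 50% protection of heart cells from peroxide-induced death in the single-dose screen, raw or plate-pattern-corrected value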;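 further: 0% = DMSO wells with peroxide and 100% = DMSO wells without peroxide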
# ARFGAP1 inh: rat ARFGAP1 inhibition. Q62848. Arfgap1-stimulated ARF1 GTP hydrolysis, GDP FP detection. inhibition, % at 16.5 µM. 0.26% of 360,000 active. AID 651572;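 active means inhibition above a per-plate limit, mean inhibition of low control wells plus 3 SD, cut at about 25% in these data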;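 further: 0% = DMSO wells with enzyme and 100% = wells lacking Arfgap1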
#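 Material: rat Arfgap1 GAP domain (His6, aa 1-136), purified enzyme. Also added: human ARF1(Δ1-17)-GTP substrate. Compound dosing: 16.5 µM single point, 1.26% DMSO. Timing: enzyme reaction 120 min at 25 °C after 20 min preincubation. Signal: GDP detection by fluorescence polarization. Read-out basis: percent inhibition of GAP-stimulated GDP formation, scaled between DMSO and no-Arfgap1 medians.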
# Starred values were filed as active, the others as inactive; nt = no result shown. Sampled rows, rich in hits. Any-hit rate of the full collection: about 1.6%.
SMILES,Neddyl block,ASAP1 inh,H9c2 protect,ARFGAP1 inh
Cc1ccc(-c2n[nH]c(=O)c3ccccc23)cc1S(=O)(=O)NC(C)(C)C,-6,-11,64*,2
CN(C)C(=S)Oc1ccccc1C1SCCS1,3,10,-1,4
C[C@H](CO)N1C[C@H](C)[C@H](CN(C)C(=O)Nc2cccc(F)c2)Oc2cc(Br)ccc2S1(=O)=O,nt,16,nt,4
O=C(Cn1[nH]c(=O)c2ccccc2c1=O)NCC1COc2ccccc2O1 (stereo not drawn),-3,1,57*,-7
CC(=O)N1CCN(c2ccc(N3CCN(C(C)=O)[C@H](C)C3)c(C)c2)[C@H](C)C1,nt,-1,nt,16
COc1ccc2c(c1)c(=O)oc1c(C)c(OC(C)C(=O)N[C@@H](Cc3c[nH]c4ccc(O)cc34)C(=O)O)ccc12 (stereo partly drawn),47*,1,-1,-1
C[C@H](O)[C@@H]1C(=O)N2CCc3c([nH]c4ccccc34)[C@@H]2C[C@@H]1N(C)C(=O)OCc1ccccc1,nt,10,nt,-1
COc1ccc(OC)c(Nc2nc(NCCO)c3ccccc3n2)c1,10,10,14,-10
CCCn1nc(NC(=O)c2cccs2)c2cc3ccccc3nc21,4,10,8,8
O=C1c2ccccc2NC(c2ccccn2)N1c1ccc(Cl)cc1 (stereo not drawn),42*,-5,-4,-3
C/C(=N\NC(=O)c1nnn(-c2nonc2N)c1CSc1ccc(Cl)cc1)c1cccnc1,3,4,25,-3
COC(=O)[C@]12C[C@H](CC(=O)N3CCC(c4ccccc4)CC3)C(=O)N(CCc3ccc(OC)c(OC)c3)C1=C[C@H](C(C)(C)C)O[C@@H]2C,nt,2,nt,-1
C[C@H](O)[C@@H]1CN2CCc3ccc(-c4ccc5c(c4)OCO5)cc3[C@@H]2C[C@@H]1N(C)C(=O)c1ccco1,nt,9,nt,-3
CCOc1ccccc1NC(=O)c1ccc(OCC)c([N+](=O)[O-])c1,9,3,5,-2
CC[C@H](C)C(C(=O)N1CCN(C(=O)OC(C)(C)C)CC1)n1cc(C(Cc2ccc(O)cc2)NC(=O)OC(C)(C)C)nn1 (stereo partly drawn),-19,12,51*,13
CCOc1ccccc1NC(=O)c1ccc2c(=O)n3c(nc2c1)CCCCC3,8,-14,1,3
O=C(N/N=C/c1cc([N+](=O)[O-])ccc1O)c1cccc(NC(=O)c2cccc(Cl)c2)c1,5,2,56*,-10
CCCS(=O)(=O)NC(=O)C1(C)CCN(C(=O)c2ccccc2OC(F)(F)F)C1 (stereo not drawn),7,-1,3,-11
Cn1c(=O)c2c(nc(N/N=C/c3ccc(OC(=O)c4ccco4)cc3)n2Cc2ccc(F)cc2)n(C)c1=O,nt,-11,27,6
Cc1[nH][nH]c(=O)c1C(c1ccc(-c2ccc(C(=O)O)cc2)o1)c1c(C)[nH][nH]c1=O,-5,-5,-3,28*
Cc1ccc2nsnc2c1S(=O)(=O)N(CCO)Cc1cc2cc3c(cc2[nH]c1=O)OCCO3,28,21,13,14
C=CCc1cc(C(=O)N2CCCCC2)ccc1O,-2,10,6,2
Cc1ccc(NC2C(=O)NC(=O)NC2=O)cc1,4,32*,-2,17
O=C(N/N=C/c1cccc([N+](=O)[O-])c1O)C(O)(c1ccccc1)c1ccccc1,-45,9,63*,-3
CCCn1nc(NC(=O)c2cccs2)c2cc3cc(OC)ccc3nc21,nt,-7,20,-1
SMILES,Neddyl block,ASAP1 inh,H9c2 protect,ARFGAP1 inh
COc1ccccc1NC(=O)COc1cccc2c1CCNC2=O,3,0,64*,12
COc1ccc(-c2oc3ccccc3c(=O)c2OC(C)=O)cc1,nt,10,46,1
Cc1c(N=Cc2cc3c(cc2[N+](=O)[O-])OCO3)cccc1[N+](=O)[O-],11,-7,72*,-3
CC(=O)Nc1cc(-c2ccc(C(=O)NC3CC3)cc2)cn2c(-c3cccc(C(C)=O)c3)cnc12,-9,-5,50*,4
Clc1cccc(-c2cc3nc4c(c(N5CCOCC5)n3n2)CCCC4)c1,nt,12,2,0
COC(=O)[C@]12C[C@H](CC(=O)N3CCC(c4ccccc4)CC3)C(=O)N(Cc3ccc4c(c3)OCO4)C1=C[C@H](C(C)(C)C)O[C@@H]2C,nt,3,nt,-2
O=c1[nH]nc(CNc2ccc(O)cc2)c2ccccc12,-18,6,87*,11
Cc1ccn(CC(=O)N/N=C/c2cc([N+](=O)[O-])ccc2O)n1,-31,-11,67*,3
COc1ccccc1C(=O)N1CCC2CCNC2C1 (stereo not drawn),nt,6,nt,5
O=C(c1n[nH]c(=O)c2ccccc12)N1CCN(Cc2ccc3c(c2)OCO3)CC1,-3,8,8,-1
CCOC(=O)c1ccccc1NC(=O)CSc1ccc(-c2ccccn2)nn1,11,12,57*,3
